Assay outcomes from PubChem BioAssay.
This is a sample that favours compounds with a hit; in the whole collection about 3.7% have one here.
NS3 helicase inh – inhibitors of Hepatitis C virus NS3 helicase; hit rate 0.56% among 290,000; NS3 helicase DNA unwinding, Cy5 molecular beacon fluorescence; inhibition, % at 10.9 µM;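 active = inhibition above the mean of all tested compounds plus 3 SD, set per campaign, cut at about 35% in these data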;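 also: 0% = DMSO wells and 100% = thioflavine S control wells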
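System: Hepatitis C virus NS3 helicase domain fragment enzyme | Reagent: Annealed dual-labelled DNA beacon duplex, ATP-started | Compound dosing: 10.9 µM single point, 0.8% DMSO | Incubation: 1 h reaction at 25 °C, ATP-initiated | Technique: Cy5 fluorescence | Evaluation: Percent inhibition from t60/t0 fluorescence ratio | Benchmarks: Low DMSO, high thioflavine S at 110 µM | Replication: Singlicate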
rCAG binder – molecules binding r(CAG) RNA repeats. r(CAG) RNA repeat, TO-PRO-1 dye displacement fluorescence. inhibition, % at 3 µM. hit rate 1.3% among 370,000. AID 651821;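 active = inhibition above the plate cutoff, the mean of all test compounds on that plate plus 3 SD, cut at about 35% in these data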;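 also: 0% = DMSO alone and 100% = 100 µM mitoxantrone as full dye displacement; higher means more dye released from RNA so lower well fluorescence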
core dimer inh – HCV core protein dimerization inhibition; TR-FRET GST/Flag-core106 dimerization, 1536-well; AID 1899; hit rate 0.33% among 300,000; inhibition, % at 5 µM;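 active = inhibition above the mean of all tested compounds plus 3 SD, set per screening campaign, cut at about 45% in these data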
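Assay system: Tagged HCV core106 pair (GST and Flag) | Buffer or medium: KF-containing HEPES buffer, pH 7.45, DTT, CHAPS, BSA | Also added: Eu donor and XL665 acceptor anti-tag antibodies | Dosing: One concentration, 5 µM, in 0.5% DMSO | Timing: 4 h at 22.5 °C | Technique: TR-FRET 671 and 617 nm emission | Repeats: Singlicate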
TAAR1 antagonist – human TAAR1 antagonism; Q96RJ0; inhibition, % at 3 µM; CHO RD-HGA16 TAAR1, Fluo-8 calcium fluorescence, antagonist; hit rate 1.5% among 360,000; AID 624466;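 active = inhibition above a per-plate cutoff, the mean inhibition of test compounds on that plate plus 3 SD, cut at about 49% in these data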;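 also: 0% = DMSO plus EC80 beta-PEA response and 100% = DMSO alone without agonist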
Target sequence (Q96RJ0 whole entry, looked up): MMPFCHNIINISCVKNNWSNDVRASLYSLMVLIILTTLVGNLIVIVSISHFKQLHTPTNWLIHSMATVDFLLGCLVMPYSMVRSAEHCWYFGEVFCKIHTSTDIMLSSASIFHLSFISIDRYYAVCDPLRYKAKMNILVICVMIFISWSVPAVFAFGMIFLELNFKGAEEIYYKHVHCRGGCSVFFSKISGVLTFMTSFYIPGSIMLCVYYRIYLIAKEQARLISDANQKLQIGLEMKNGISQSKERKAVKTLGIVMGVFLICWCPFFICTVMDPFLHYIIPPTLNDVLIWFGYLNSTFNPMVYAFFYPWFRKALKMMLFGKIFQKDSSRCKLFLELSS
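Material: CHO RD-HGA16 cells bearing hTAAR1; compound dosing: one-point dosing, 3 µM nominal final; schedule: dye loading 75 min at 37 °C, then 30 min room temperature; measured by: calcium fluorescence with Fluo-8; control set: vehicle and agonist controls; replication: n of 1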
TAAR1 agonist – human TAAR1 agonism. Q96RJ0. CHO RD-HGA16 TAAR1, Fluo-8 calcium fluorescence; vehicle wells 0%, saturating PEA agonist 100%. activation, % at 3 µM. hit rate 0.99% among 360,000;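 active = activation above the mean activation of all test compounds in the run plus 3 SD, cut at about 38% in these data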
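Repeats: no replicates (n 1) | Material: CHO-derived RD-HGA16 cells with stable Gα16 and human TAAR1 | Technique: Kinetic Fluo-8 calcium fluorescence | Schedule: 17-24 h seeding, 75 min 37 °C dye, 30 min RT | Evaluation: % activation from peak over basal fluorescence ratio, DMSO-to-PEA scaled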
rCAG binder conf – r(CAG) RNA repeat binding, confirmation | shares compounds with rCAG binder | TO-PRO-1 dye displacement fluorescence | inhibition, % at 3 µM | hit rate 70% among 4,300 | AID 652065;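 active = inhibition above a per-plate cutoff, the mean inhibition of sample wells plus 3 SD, cut at about 35% in these data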;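 also: loss of TO-PRO-1 fluorescence as compound displaces dye from 1x1 AA loop RNA; 0% = DMSO only wells and 100% = 100 µM mitoxantrone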
DNA CAG counter – counter-screen for rCAG RNA binders: DNA CAG dye complex inhibitors. shares compounds with rCAG binder. d(CAG) DNA oligo TO-PRO-1 dye displacement, fluorescence. inhibition, % at 3 µM. hit rate 94% among 4,300. AID 652068;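 active = inhibition above its plate's cutoff, the mean test-well inhibition plus 3 SD, cut at about 4.8% in these data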;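 also: 0% = DNA dye mix with DMSO and 100% = 100 µM mitoxantrone; hits displace the dye from DNA and so lower well fluorescence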
dCAG dye DR – DNA CAG dye complex inhibition, dose response counter-screen; shares compounds with rCAG binder; DNA CAG/GTC duplex TO-PRO-1 dye displacement fluorescence; IC50, µM; hit rate 20% among 250; in the data active = IC50 below about 10 µM
* hit, by the source's call.

O=c1cc(-c2ccc(O)c(O)c2)oc2c1ccc1ccccc12 was read as rCAG binder 57.3*, TAAR1 antagonist 40.0, TAAR1 agonist 7.0, rCAG binder conf 60.9* and DNA CAG counter 27.6*.
`N#CCC(=O)Nc1sc2c(c1C(N)=O)CCCC2` gave NS3 helicase inh 11.5, rCAG binder 35.0*, core dimer inh 4.6, TAAR1 antagonist -14.2, TAAR1 agonist 0.8, rCAG binder conf 3.5 and DNA CAG counter 4.5*.
`CCOC(=O)C1=C(C)NC(C)=C(C(=O)OCC)C1C(=O)OCC(N)=O` gave NS3 helicase inh 0.0, rCAG binder -6.1, core dimer inh -5.4, TAAR1 antagonist -14.8 and TAAR1 agonist 0.2.
O=C(O)c1cccc(NC(CNS(=O)(=O)c2ccc(Cl)cc2)c2ccccc2)c1 (stereo not drawn) was read as NS3 helicase inh 7.3, rCAG binder 43.0*, core dimer inh 13.2, TAAR1 antagonist -10.6, TAAR1 agonist 1.6, rCAG binder conf 36.5* and DNA CAG counter 11.3*.
COC(=O)[C@]12C[C@H](CC(=O)NCc3ccc(OC)c(OC)c3)C(=O)N(Cc3ccco3)C1=C[C@H](C(C)(C)C)O[C@@H]2C was read as rCAG binder 0.1.
Cc1c(O)nc(SCC(=O)Nc2ccc3c4c(cccc24)CC3)n(-c2ccccc2)c1=O was read as NS3 helicase inh 10.0, rCAG binder 39.2*, core dimer inh 14.9, TAAR1 antagonist 2.7, TAAR1 agonist 2.2, rCAG binder conf 24.5 and DNA CAG counter 9.2*.
For O=C(c1coc(=O)c(Br)c1)N1CCC(C(O)(c2ccccc2)c2ccccc2)CC1 the results were NS3 helicase inh 0.0, rCAG binder 3.5, core dimer inh 1.8, TAAR1 antagonist -12.3 and TAAR1 agonist 2.7.
`Cc1ccc(C2=CCN(C)C(=O)N2c2ccc(Br)cc2)cc1` gave rCAG binder 6.5.
For Cc1ccc(NS(=O)(=O)c2ccccc2)c(NS(=O)(=O)c2ccccc2)c1 the results were rCAG binder 48.6*, TAAR1 antagonist -0.4, TAAR1 agonist -0.1, rCAG binder conf 47.8* and DNA CAG counter 12.5*.
For Cc1ccc(S(=O)(=O)C(C#N)c2nc3ccccc3nc2OCCO)cc1 (stereo not drawn) the results were NS3 helicase inh 10.9, rCAG binder 62.0*, core dimer inh -8.2, TAAR1 antagonist -23.2, TAAR1 agonist -0.8, rCAG binder conf 51.5* and DNA CAG counter 15.2*.
For CC(=O)Nc1ccc(S(=O)(=O)Nc2nc3ccccc3nc2N2CCc3ccccc3C2)cc1 the results were NS3 helicase inh -12.7, rCAG binder 49.5*, core dimer inh 2.6, TAAR1 antagonist -6.9, TAAR1 agonist 18.9, rCAG binder conf 60.1* and DNA CAG counter 24.6*.
Screening CCOC(=O)[C@@]12CCCC=C1N(CCc1ccc(Cl)cc1)C(=O)[C@H]2CC(=O)NCCCCc1ccccc1 returned rCAG binder 3.5.
For O=C(CCCN1C(=O)/C(=C\c2cccs2)SC1=S)Nc1ccc(C(=O)O)cc1 the results were NS3 helicase inh 2.1, rCAG binder 39.0*, core dimer inh -2.0, TAAR1 antagonist 4.5, TAAR1 agonist 5.6, rCAG binder conf 29.9 and DNA CAG counter 7.8*.
Screening Cc1cc(C)cc(N(CC(=O)NC2CCC(C)CC2)S(=O)(=O)c2ccc(C)c(C)c2)c1 (stereo not drawn) returned rCAG binder 1.0.
For COc1ccc(Br)cc1/C=C(\C(=O)O)c1ccc(S(=O)(=O)N2CCCCC2)s1 the results were rCAG binder 69.5*, TAAR1 antagonist -3.8, TAAR1 agonist -0.1, rCAG binder conf 74.2* and DNA CAG counter 36.6*.
`O=C(OC1CCOC1=O)c1cccc(S(=O)(=O)Nc2cccc(Cl)c2)c1` (stereo not drawn) gave NS3 helicase inh 10.1, rCAG binder 34.9*, core dimer inh 12.6, TAAR1 antagonist -14.5, TAAR1 agonist 4.2, rCAG binder conf 23.9 and DNA CAG counter 9.1*.
Screening CC(C)[C@H](NC(=O)[C@H](Cc1ccccc1)NC(=O)OC(C)(C)C)C(=O)N1CCC2CCN(S(=O)(=O)c3ccccc3)CC21 (stereo partly drawn) returned rCAG binder 3.5.
Screening CCOC(=O)Cc1csc(NC(=O)Nc2cccc(Cl)c2)n1 returned NS3 helicase inh -15.8, rCAG binder 53.2*, core dimer inh -6.7, TAAR1 antagonist 25.3, TAAR1 agonist 19.7, rCAG binder conf 17.5 and DNA CAG counter 16.2*.
`Cc1ccc(S(=O)(=O)N2[C@@H](c3ccc4c(c3)OCO4)C(C(=O)O)=C[C@H]2CC2CCCC2)cc1` gave rCAG binder 67.1*, TAAR1 antagonist 1.3, TAAR1 agonist -1.6, rCAG binder conf 61.4* and DNA CAG counter 25.1*.
Oc1ccc(-c2cc(-c3ccc(O)cc3)nc(-c3ccccc3)n2)cc1 was read as NS3 helicase inh -21.6, rCAG binder 64.8*, core dimer inh 4.0, TAAR1 antagonist 24.0, TAAR1 agonist 0.4, rCAG binder conf 50.6*, DNA CAG counter 26.5* and dCAG dye DR inactive.
For CCOc1nc2ccccc2nc1NS(=O)(=O)c1ccc(Cl)cc1 the results were NS3 helicase inh -0.6, rCAG binder 40.2*, core dimer inh 11.1, TAAR1 antagonist -25.9, TAAR1 agonist -2.0, rCAG binder conf 27.3 and DNA CAG counter 4.6*.
Screening O=C(O)[C@@H]1CSC2c3ccccc3C(=O)N21 (stereo partly drawn) returned NS3 helicase inh 7.5, rCAG binder 4.5, core dimer inh -4.2, TAAR1 antagonist 7.9 and TAAR1 agonist 1.7.
For CCCCOc1cccc(C(=O)NCCc2ccccc2-c2ccccc2CCC(=O)NCc2ccccc2)c1 the results were rCAG binder 1.1.
`COc1ccc(CN2C3=N[C@H](c4ccccc4)CC(=O)N3/C(=C\c3ccccc3)C2c2ccco2)c(OC)c1` (stereo partly drawn) gave rCAG binder 8.5.
Cc1ccccc1S(=O)(=O)Nc1nc2ccccc2nc1N1CCc2ccccc2C1 was read as NS3 helicase inh 9.9, rCAG binder 35.4*, core dimer inh 8.9, TAAR1 antagonist 31.8, TAAR1 agonist 10.1, rCAG binder conf 45.1* and DNA CAG counter 14.8*.
